Results of several laboratories.
Lines come from different studies, so protocols differ.
Target: Homeodomain-interacting protein kinase 3 (HIPK3, Homo sapiens, UniProt Q9H422)

For Cc1cnn2ncc(-c3ccnc(N(C)C)n3)c2c1, the remaining binding was 68% (binding; 1 µM).
CCN1CCN(Cc2ccc(C(=O)Nc3ccc(C)c(Oc4ccc5c(c4)CC(=O)N5)c3)cc2C(F)(F)F)CC1 gave a remaining binding of 100% (binding, competition with immobilised ligand; 1 µM).
With C[C@@H]1CCN(c2nccc(-c3cnn4ncccc34)n2)C1 the remaining binding was 68% (binding; 1 µM).
With O=C(NCCCN1CCOCC1)c1ccc(Nc2ncc(Cl)c(-c3ccc(Cl)s3)n2)cc1 the remaining binding was 15% (binding, competition with immobilised ligand; 1 µM).
The remaining binding of Cn1nc(C(F)(F)F)cc1-c1cnc(N2CCc3cc(S(=O)(=O)Nc4c(F)cc(Cl)cc4F)cc(N4CCCC4=O)c32)nc1 is reported as 85% (cell-free assay, competition with immobilised ligand; 1 µM).
For COc1cnc(Nc2cccc(S(N)(=O)=O)c2)nc1N1CCN(c2ccccc2)C(=O)C1, the remaining binding was 82% (binding, competition with immobilised ligand; 1 µM).
Cc1cnc(Nc2ccc(C(=O)N3CCC(N4CCCC4)CC3)cc2)nc1-c1cc2ccccc2s1 has a remaining binding of 3.1% (binding, competition with immobilised ligand; 1 µM).
With CN(C)c1nccc(-c2cnn3ncccc23)n1 the remaining binding was 51% (binding; 1 µM).
For O=C(Nc1ccc(Oc2ccc(F)cc2)cc1)N1CCc2ncccc2[C@H]1c1ccc(F)cc1, the remaining binding was 92% (cell-free assay, competition with immobilised ligand; 1 µM).
C[C@@H](c1ccc(-n2cnc3c(N)ncnc32)cc1)N1CCc2nn(C)c(Cc3ccccc3)c2C1=O has a remaining binding of 64% (binding, competition with immobilised ligand; 0.1 µM).
CN(c1nccc(-c2cnn3ncccc23)n1)C1CC1 has a remaining binding of 100% (binding; 1 µM).
O=C(c1ccc(Nc2ncc(Cl)c(-c3ccc(Cl)s3)n2)cc1)N1CCC(N2CCCC2)CC1 has a remaining binding of 3.5% (binding, competition with immobilised ligand; 1 µM).
O=C1NC(c2ccccn2)Sc2ccccc21 (stereo not shown) has a remaining binding of 86% (cell-free assay, competition with immobilised ligand; 1 µM).
For CN(C)c1nccc(-c2cnc3ncccn23)n1, the remaining binding was 46% (binding; 1 µM).
The remaining binding of O=C(NCc1ncc(C(F)(F)F)cc1Cl)c1ccc2c(c1)C1(CCS(=O)(=O)CC1)[C@@H](C1CC1)N2S(=O)(=O)c1ccc(F)cc1 is reported as 81% (cell-free assay, competition with immobilised ligand; 1 µM).
Nc1ncc2c(n1)-c1c([nH]c3ccc(C#CC4CC4)cc13)CCCC2 gave a remaining binding of 78% (binding, competition with immobilised ligand; 1 µM).
For COc1cnc(Nc2cccc(S(N)(=O)=O)c2)nc1N1CCN(c2ccccc2)CC1, the remaining binding was 100% (binding, competition with immobilised ligand; 1 µM).
C=CC(=O)N1CCC(C(=O)NCC(=O)N2CCN(c3nc(-c4cnc(N)nc4C(F)F)nc(N4CCOCC4)n3)CC2)CC1 gave a remaining binding of 100% (binding, competition with immobilised ligand; 1 µM).
With CCC(=O)N[C@H]1CC[C@@H](C(=O)N(C)c2ccc(-c3nc4ccccc4o3)cc2)C1 the remaining binding was 74% (cell-free assay, competition with immobilised ligand; 1 µM).
O=C(Nc1c[nH]nc1C(=O)NC1CCNCC1)c1cc(F)cc(F)c1 gave a remaining binding of 41% (binding, competition with immobilised ligand; 1 µM).
N[C@H]1CCN(c2nccc(-c3cnn4ncccc34)n2)C1 gave a remaining binding of 91% (binding; 1 µM).
The remaining binding of CCCCN(CCCC)C(=O)CN1C[C@@H](c2cc(OC)c3c(c2)OCO3)[C@H](C(=O)O)[C@H]1CC(C)(C)CCC is reported as 100% (cell-free assay, competition with immobilised ligand; 1 µM).
